# Laboratory results: PMC7416514 (Clinical & experimental metastasis, 2011)
# Where “and” joins values, the source holds several entries; their conditions need not be identical. Identical values can stand only once.
# Assays:
# 231-BR cells [1] = test: MTT-based viability assay; type: cell-based; details: Homo sapiens, 48 h, read-out: IC50 viability of 231-BR cells
# Summary of the method: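 231-BR cells in 10% FBS had continuous exposure to test compound over 1–100 nM for 48 h, then an MTT viability read-out. Viability is expressed as percent of vehicle control. There were three separate experiments with n = 4 per point; log10-transformed data went to mixed-model ANOVA with Dunnett post-hoc comparison.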
# 231-BR cells [2] = test: Western blot of apoptotic markers and phosphorylated Histone H3; type: cell-based, human
# Summary of the method: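 231-BR cells were treated with test compound at 5 or 10 nM for the indicated times, then lysed and run on SDS-PAGE with immunoblotting. Antibodies: PLK-1, phospho-histone H3, cleaved and total caspase 9, 8 and 3. Tubulin served as the loading control.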
# [3] = Whole body autoradiography tissue uptake; type: in vivo, rats; details: rat, single 12.5 mg/kg dose
# Summary of the method: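 Rats received a single dose of [14C]-labelled test compound and were sacrificed at timed points up to 24 h. Radioactivity in whole-body sections (brain, striatum, blood) was quantified by phosphoimager against 14C autoradiography standards. Results are μg equivalents/g tissue; limit of quantitation 0.051 μg equivalents/g.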
# 231-BR cells [4] = test: 231-BR experimental brain metastasis prevention model; type: in vivo, nu/nu NRC mice; details: for Micrometastases Mean: vehicle 239
# Summary of the method: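 Female nu/nu NRC mice, 5–7 weeks old, received 175,000 231-BR cells into the left cardiac ventricle. On day 3 they were randomised to test compound or vehicle (2% Cremophor EL, 2% N,N-dimethylacetamide in acidified pH 5 water). Brains were bisected sagittally; ten serial 10-micron sections every 300 microns through the right hemisphere were scored at 50×. Micro and large (>300 micron) lesions are given as mean per section, from two experiments combined, by mixed-model ANOVA with Dunnett adjustment.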
# 231-BR cells [5] = test: Survival study in 231-BR brain metastasis model; type: in vivo, nu/nu NRC mice; details: 50 mg/kg
# 231-BR cells [6] = test: Clonogenic survival assay with irradiation; type: cell-based, human; details: 40 nM, 2 h prior to irradiation, surviving fraction of 0.1
# [7] = Preliminary dose finding experiments; type: in vivo; details: 75 mg/kg, intraperitoneally every other day, mice
# [8] = phase I study in 40 patients ref 6; cited from earlier work
# TP53 mutant cells = details: cited from earlier work
smiles,measurement,setting,value
C[C@@H](Oc1cc(-n2cnc3ccc(CN4CCN(C)CC4)cc32)sc1C(N)=O)c1ccccc1C(F)(F)F [GSK461364A],IC50,231-BR cells [1],~5 nM
same,pHH3 levels (Western blot),231-BR cells [2]; 231-BR cells treated with 5 and 10 nM,increase in pHH3 levels
same,cleaved caspase 9 and cleaved caspase 3 (Western blot),231-BR cells [2]; 231-BR cells treated with 5 or 10 nM,Cleaved caspase 9 and cleaved caspase 3 were observed
same,"Tissue uptake, Brain",[3]; 0.5 h,3.192 μg equivalents/g tissue
same,"Tissue uptake, Brain (striatum)",[3]; 0.5 h,4.283 μg equivalents/g tissue
same,"Tissue uptake, Choroid plexus",[3]; 0.5 h,32.560 μg equivalents/g tissue
same,"Tissue uptake, Meninges",[3]; 0.5 h,10.305 μg equivalents/g tissue
same,"Tissue uptake, Blood (cardiac)","[3]; 0.5 h, listed as [^14C]GSK461364A, 12.5 mg/kg",2.4 μg equivalents/g tissue and 2.396^a μg equivalents/g tissue
same,Drug uptake in the brain or striatum,[3]; 30 min post-injection,3.2–4.3 μg equivalents/g of tissue
same,"Tissue uptake, Blood (cardiac)",[3]; 2 h,0.730 μg equivalents/g tissue
same,"Tissue uptake, Brain",[3]; 2 h,0.363 μg equivalents/g tissue
same,"Tissue uptake, Brain (striatum)",[3]; 2 h,0.522 μg equivalents/g tissue
same,"Tissue uptake, Choroid plexus",[3]; 2 h,9.734 μg equivalents/g tissue
same,"Tissue uptake, Meninges",[3]; 2 h,1.236 μg equivalents/g tissue
same,"Tissue uptake, Blood (cardiac)",[3]; 6 h,0.183 μg equivalents/g tissue
same,"Tissue uptake, Brain",[3]; 6 h,0.088 μg equivalents/g tissue
same,"Tissue uptake, Brain (striatum)",[3]; 6 h,0.225 μg equivalents/g tissue
same,"Tissue uptake, Choroid plexus",[3]; 6 h,2.790 μg equivalents/g tissue
same,"Tissue uptake, Meninges",[3]; 6 h,1.239 μg equivalents/g tissue
same,"Tissue uptake, Brain",[3]; 24 h,0.126 μg equivalents/g tissue
same,"Tissue uptake, Brain (striatum)",[3]; 24 h,0.288 μg equivalents/g tissue
same,"Tissue uptake, Choroid plexus",[3]; 24 h,2.342 μg equivalents/g tissue
same,"Tissue uptake, Meninges",[3]; 24 h,4.881 μg equivalents/g tissue
same,"Tissue uptake, Blood (cardiac)","[3]; 24 h, BLQ = <0.051 μg equivalents/g, 12.5 mg/kg",undetectable
same,"Tissue uptake, Blood (cardiac)","[3]; 24 h, BLQ = <0.051 μg equivalents/g, listed as [^14C]GSK461364A, 12.5 mg/kg",BLQ^b
same,Drug remaining in the brain,[3]; 24 h post-injection,0.13–0.29 μg equivalents/ g
same,Micrometastases Mean,231-BR cells [4]; 25 mg/kg IP every other day for 27 days from day 3,177 lesions/ section
same,reduction in micrometastases vs vehicle,"231-BR cells [4]; 25 mg/kg, statistically insignificant",26%
same,Micrometastases Mean,231-BR cells [4]; 50 mg/kg IP every other day for 27 days from day 3,159 lesions/ section
same,decline in large brain metastases vs vehicle,"231-BR cells [4]; 50 mg/kg, treatment started 3 days post-injection",62%
same,prolonged survival,231-BR cells [5]; treatment started 3 days post-injection,17%
same,survival compared to the vehicle control group,"231-BR cells [5]; treatment started day 3, 7 or 14 post-injection",extended survival to the same extent
same,dose enhancement factor,231-BR cells [6],1.5
same,toxicity in dose finding,[7],toxic causing acute weight loss
same,limiting toxicities,[8],"neutropenia, thrombocytopenia and bone marrow suppression"
same,phospho-Histone H3 (pHH3) in circulating tumor cells,[8],Increased
same,sensitivity in TP53 mutant cells,TP53 mutant cells,increased sensitivity
